Experimental data from ChEMBL document CHEMBL2157989, “Synthesis and biological evaluation of antibody conjugates of phosphate prodrugs of cytotoxic DNA alkylators for the targeted treatment of cancer” (J Med Chem, 2012).
≈ marks a conversion by molar mass, not a printed value.

How the values were obtained:
[1] = Prodrug activation assessed as enzyme-mediated compound dephosphorylation in presence of canine intestine alkaline phosphatase P8639 at pH 7.4 by HPLC; conditions: dog, isolated protein
[2] = Solubility of the compound in 10% DMA and 90% buffer at pH 7 at 1.5 mg sonicated for 45 mins followed by centrifugation for 45 mins by UV/Vis spectroscopy; type: physicochemical
Summary of the method: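 About 1.5 mg of compound is sonicated for 45 min in pH 7.0 buffer containing 10% or 20% DMA, then centrifuged at 1400g for 45 min. Supernatant concentration is read by UV/vis at 340 nm. ε at pH 7.0 is 41500 M⁻¹ cm⁻¹ for DC1–SR₂ compounds and 34500 M⁻¹ cm⁻¹ for phosphate prodrugs.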

[3] = Solubility in DMA at 1.5 mg sonicated for 45 mins followed by centrifugation for 45 mins by UV/Vis spectroscopy; type: physicochemical; conditions: 0.75 h
Summary of the method: (§1)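 Solid compound (~1.5 mg) in the stated solvent was sonicated 45 min, then centrifuged at 1400g for 45 min. The supernatant concentration was read by UV/vis at 340 nm, using ε = 41500 M⁻¹ cm⁻¹ for the free phenols and 34500 M⁻¹ cm⁻¹ for the phosphate prodrugs (pH 7.0 values).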

[4] = Prodrug activation assessed as enzyme-mediated compound dephosphorylation in presence of bovine intestinal mucosa alkaline phosphatase P7640 at pH 7.4 by HPLC; conditions: cattle, isolated protein
[5] = Solubility in ethanol at 1.5 mg sonicated for 45 mins followed by centrifugation for 45 mins by UV/Vis spectroscopy; type: physicochemical; conditions: 0.75 h; summary of the method: as §1
[6] = Prodrug conversion assessed as 1 - [ S ] - ( Ch l o r ome t h y l ) - 5 - h y d r o x y - 3 - { { 5 - [ 5 - ( 3 -methyldithiopropionyl)indol-2-yl-carbonyl amino]indole-2-yl}- carbonyl}-1,2-dihydro-3H-benz[e]indole formation in presence of bovine liver alkaline phosphatase at pH 7.4; type: physicochemical; conditions: cattle, isolated protein
[7] = Solubility in dichloromethane at 1.5 mg sonicated for 45 mins followed by centrifugation for 45 mins by UV/Vis spectroscopy; type: physicochemical; conditions: 0.75 h
[8] = Prodrug activation assessed as enzyme-mediated compound dephosphorylation in presence of calf intestine mucosa alkaline phosphatase P79390 at pH 7.4 by HPLC; conditions: cattle, isolated protein
[9] = Solubility of the compound in 5% DMA and 95% buffer at pH 7 at 1.5 mg sonicated for 45 mins followed by centrifugation for 45 mins by UV/Vis spectroscopy; type: physicochemical
Summary of the method: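 For buffers with 5% or less DMA, a 50 mM stock of compound in DMA is diluted 20–100 times into pH 7.0 buffer. It is then sonicated for 45 min and centrifuged at 1400g for 45 min. Supernatant is quantified by UV/vis at 340 nm, with ε of 41500 (DC1–SR₂ compounds) or 34500 M⁻¹ cm⁻¹ (phosphate prodrugs).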

[10] = Prodrug activation assessed as enzyme-mediated compound dephosphorylation in presence of human semen prostatic acid phosphatase P1649 at pH 7.4 by HPLC; conditions: isolated protein
[11] = Prodrug activation assessed as enzyme-mediated compound dephosphorylation in presence of porcine intestine mucosa alkaline phosphatase P4002 at pH 7.4 by HPLC; conditions: pig, isolated protein
[12] = Solubility in chloroform at 1.5 mg sonicated for 45 mins followed by centrifugation for 45 mins by UV/Vis spectroscopy; type: physicochemical; conditions: 0.75 h; summary of the method: as §1
[13] = Solubility in hexane at 1.5 mg sonicated for 45 mins followed by centrifugation for 45 mins by UV/Vis spectroscopy; type: physicochemical; conditions: 0.75 h; summary of the method: as §1
[14] = Solubility in DMSO at 1.5 mg sonicated for 45 mins followed by centrifugation for 45 mins by UV/Vis spectroscopy; type: physicochemical; conditions: 0.75 h; summary of the method: as §1
[15] = Solubility in water containing 5% acetone at 1.5 mg sonicated for 45 mins followed by centrifugation for 45 mins by UV/Vis spectroscopy; type: physicochemical; conditions: 0.75 h
[16] = Solubility in water at 1.5 mg sonicated for 45 mins followed by centrifugation for 45 mins by UV/Vis spectroscopy; type: physicochemical; conditions: 0.75 h; summary of the method: as §1
[17] = Prodrug activation assessed as enzyme-mediated compound dephosphorylation in presence of calf intestine alkaline phosphatase P7923 at pH 7.4 by HPLC; conditions: cattle, isolated protein
[18] = Cytotoxicity against human NAMALWA cells assessed as cell survival after 72 hrs in presence of bovine alkaline phosphatase by clonogenic assay; type: functional, cell-based; conditions: NAMALVA
Summary of the method: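 Clonogenic assay: cells in RPMI 1640 with 10% heat-inactivated FBS were plated at 1000–5000 cells/well. Test agent (0–3 nM) was combined with alkaline phosphatase from bovine liver, and cells were exposed for 72 h. Colonies then grew for 7–10 days after plating and were stained with 0.2% crystal violet in 10% formalin/PBS. Surviving fraction is relative to untreated control wells.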

[19] = Solubility in water containing 5% dioxane at 1.5 mg sonicated for 45 mins followed by centrifugation for 45 mins by UV/Vis spectroscopy; type: physicochemical; conditions: 0.75 h
[20] = Prodrug activation assessed as enzyme-mediated compound dephosphorylation in presence of bovine semen prostatic acid phosphatase P3147 at pH 7.4 by HPLC; conditions: cattle, isolated protein
[21] = Solubility in methanol at 1.5 mg sonicated for 45 mins followed by centrifugation for 45 mins by UV/Vis spectroscopy; type: physicochemical; conditions: 0.75 h; summary of the method: as §1
[22] = system: COLO 205; test: Cytotoxicity against human COLO205 cells assessed as cell survival after 72 hrs by clonogenic assay; type: functional, cell-based; conditions: COLO 205, 72 h
Summary of the method: (§2)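 Cells were kept in RPMI 1640 with 10% heat-inactivated FBS at 37 °C and 6% CO₂. They were plated at 1000–5000 cells/well and exposed to 0–3 nM test agent for 72 h. Medium was then replaced and colonies grew for 7–10 days in total after plating. Colonies were fixed and stained with 0.2% crystal violet in 10% formalin/PBS, then counted. Surviving fraction = colonies in treated wells / colonies in control wells; IC₅₀ was taken from this.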

[23] = Cytotoxicity against human NAMALWA cells assessed as cell survival after 72 hrs by clonogenic assay; type: functional, cell-based; conditions: NAMALVA; summary of the method: as §2
[24] = Solubility in water containing 5% DMA at 1.5 mg sonicated for 45 mins followed by centrifugation for 45 mins by UV/Vis spectroscopy; type: physicochemical; conditions: 0.75 h
[25] = system: HL-60; test: Cytotoxicity against human HL60 cells assessed as cell survival after 72 hrs by clonogenic assay; type: functional, cell-based; conditions: HL-60, 72 h; summary of the method: as §2
[26] = Prodrug activation assessed as enzyme-mediated compound dephosphorylation in presence of bovine liver alkaline phosphatase P7034 at pH 7.4 by HPLC; conditions: cattle, isolated protein
[27] = Solubility in water containing 5% DMSO at 1.5 mg sonicated for 45 mins followed by centrifugation for 45 mins by UV/Vis spectroscopy; type: physicochemical; conditions: 0.75 h
[28] = Prodrug conversion assessed as 5-(3-(Methyldisulfanyl)propanamido)-N-(2-((9aS)-4-oxo-2,4,9,9atetrahydro- 1H-benzo[e]cyclopropa[c]indole-2-carbonyl)-1H-indol- 5-yl)-1H-indole-2-carboxamide in cyclopropyl by HPLC analysis; type: physicochemical
[29] = Solubility in water containing 5% DMF at 1.5 mg sonicated for 45 mins followed by centrifugation for 45 mins by UV/Vis spectroscopy; type: physicochemical; conditions: 0.75 h
[30] = Prodrug activation assessed as enzyme-mediated compound dephosphorylation in presence of bovine alkaline phosphatase P8361 at pH 7.4 by HPLC; conditions: cattle, isolated protein

Drug metabolism [1] | solubility at 0.75 h [2] | solubility [3] | Drug metabolism [4] | solubility [5] | Drug metabolism [6] | solubility [7] | Drug metabolism [8] | solubility at 0.75 h [9] | Drug metabolism [10] | Drug metabolism [11] | solubility [12] | solubility [13] | solubility [14] | solubility [15] | solubility [16] | Drug metabolism [17] | solubility [19] | Drug metabolism [20] | Structure (SMILES) | IC50 [18] | other results
Active | 4.6 mM (≈ 3710 µg/mL) | soluble | Active | Insoluble | Active | Insoluble | Active | 2.9 mM (≈ 2340 µg/mL) | Active | Active | Insoluble | Insoluble | soluble | soluble | Insoluble | Active | soluble | Active | CSSC(C)(C)CCC(=O)Nc1ccc2[nH]c(C(=O)Nc3ccc4[nH]c(C(=O)N5C[C@@H](CCl)c6c5cc(OP(=O)(O)O)c5ccccc65)cc4c3)cc2c1 | 0.025 nM | solubility [21]: Insoluble; IC50 [22]: > 3 nM; IC50 [23]: 2.8 nM; solubility [24]: soluble; IC50 [25]: 1.9 nM; Drug metabolism [26]: Active; solubility [27]: soluble; Drug metabolism [28]: Active; solubility [29]: soluble; Drug metabolism [30]: Active
Active | 4.7 mM (≈ 3590 µg/mL) | soluble | Active | Insoluble | Active | Insoluble | Active | 3 mM (≈ 2290 µg/mL) | Active | Active | Insoluble | Insoluble | soluble | soluble | Insoluble | Active | soluble | Active | CSSCCC(=O)Nc1ccc2[nH]c(C(=O)Nc3ccc4[nH]c(C(=O)N5C[C@@H](CCl)c6c5cc(OP(=O)(O)O)c5ccccc65)cc4c3)cc2c1 | 0.03 nM | solubility [21]: Insoluble; IC50 [22]: > 3 nM; IC50 [23]: 2.9 nM; solubility [24]: soluble; IC50 [25]: 1.8 nM; Drug metabolism [26]: Active; solubility [27]: soluble; Drug metabolism [28]: Active; solubility [29]: soluble; Drug metabolism [30]: Active
